Test results published in ChEMBL document CHEMBL5303300, “EUbOPEN Chemogenomics Library - Multiplex” (2023).
Values joined by “and” are separate entries in the source; they are usually repeats but may differ in a detail not shown here. Identical values can stand only once.

Tested on: HEK-293T
Test: Multiplex assay against HEK293T
Format: toxicity, cell-based
Conditions: human, number of replicates 2
Method in brief: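 Cells were classed with CellPathfinder machine-learning gating, first as Hoechst high-intensity objects or normal cells, then (normal cells) as healthy, pyknosed or fragmented nuclei, and finally (pyknosed cells) as mitotic or apoptotic. Staining of live cells at seeding used Hoechst33342, BioTracker Green Microtubule Cytoskeleton Dye, MitoTracker Red and Annexin V Alexa Fluor 680, with imaging on a CQ1 microscope at 37°C and 5% CO2 after compound addition. Tubulin, mitochondrial-mass and membrane-permeability phenotypes are per cents of healthy-nucleus cells.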

[1] = 12 h, 1 µM, compound concentration 1 uM
[2] = 12 h, 10 µM, compound concentration 10 uM
[3] = 24 h, 1 µM, compound concentration 1 uM
[4] = 24 h, 10 µM, compound concentration 10 uM
[5] = 48 h, 1 µM, compound concentration 1 uM
[6] = 48 h, 10 µM, compound concentration 10 uM

CC1=C(C)C(=O)C(C(C)(C)CC(=O)N(CCCCSC[C@H]2O[C@@H](n3cnc4c(N)ncnc43)[C@H](O)[C@@H]2O)Cc2cccc(-c3ccc(Cl)cc3)c2)=C(C)C1=O
Population Apoptotic (%) [1]: 40% and 44% | Population Fragmented Nuclei (%) [1]: 4% | Population Healthy Nuclei (%) [1]: 89% and 86% | Population Hoechst High Intensity Objects (%) [1]: 6% and 7% | Population Membrane Permeable-Phenotype (%) [1]: 4% and 3% | Population Mitochondria Different-Phenotype (%) [1]: 10% and 11% | Population Mitotic Cells (%) [1]: 59% and 55% | Population Normal (%) [1]: 93% and 92% | Population Pyknosed Nuclei (%) [1]: 6% and 8% | Population Tubulin-Different-Phenotype (%) [1]: 71% and 70% | Total Cell Count [1]: 874 and 797 | Population Apoptotic (%) [2]: 52% and 54% | Population Fragmented Nuclei (%) [2]: 2% | Population Healthy Nuclei (%) [2]: 82% and 81% | Population Hoechst High Intensity Objects (%) [2]: 7% | Population Membrane Permeable-Phenotype (%) [2]: 10% and 3% | Population Mitochondria Different-Phenotype (%) [2]: 48% and 51% | Population Mitotic Cells (%) [2]: 47% and 45% | Population Normal (%) [2]: 92% | Population Pyknosed Nuclei (%) [2]: 14% and 15% | Population Tubulin-Different-Phenotype (%) [2]: 88% and 92% | Total Cell Count [2]: 506 and 434 | Population Apoptotic (%) [3]: 21% and 25% | Population Fragmented Nuclei (%) [3]: 8% and 6% | Population Healthy Nuclei (%) [3]: 87% | Population Hoechst High Intensity Objects (%) [3]: 8% | Population Membrane Permeable-Phenotype (%) [3]: 6% and 3% | Population Mitochondria Different-Phenotype (%) [3]: 2% and 5% | Population Mitotic Cells (%) [3]: 78% and 74% | Population Normal (%) [3]: 91% | Population Pyknosed Nuclei (%) [3]: 4% and 6% | Population Tubulin-Different-Phenotype (%) [3]: 50% | Total Cell Count [3]: 1418 and 1263 | Population Apoptotic (%) [4]: 46% and 64% | Population Fragmented Nuclei (%) [4]: 3% | Population Healthy Nuclei (%) [4]: 81% | Population Hoechst High Intensity Objects (%) [4]: 7% and 9% | Population Membrane Permeable-Phenotype (%) [4]: 4% and 3% | Population Mitochondria Different-Phenotype (%) [4]: 62% and 59% | Population Mitotic Cells (%) [4]: 53% and 35% | Population Normal (%) [4]: 92% and 90% | Population Pyknosed Nuclei (%) [4]: 15% and 14% | Population Tubulin-Different-Phenotype (%) [4]: 88% and 93% | Total Cell Count [4]: 524 and 473 | Population Apoptotic (%) [5]: 10% and 13% | Population Fragmented Nuclei (%) [5]: 24% and 15% | Population Healthy Nuclei (%) [5]: 74% and 81% | Population Hoechst High Intensity Objects (%) [5]: 10% and 9% | Population Membrane Permeable-Phenotype (%) [5]: 6% and 5% | Population Mitochondria Different-Phenotype (%) [5]: 0% | Population Mitotic Cells (%) [5]: 89% and 86% | Population Normal (%) [5]: 89% and 90% | Population Pyknosed Nuclei (%) [5]: 1% and 2% | Population Tubulin-Different-Phenotype (%) [5]: 25% and 28% | Total Cell Count [5]: 3744 and 2984 | Population Apoptotic (%) [6]: 55% and 62% | Population Fragmented Nuclei (%) [6]: 4% and 5% | Population Healthy Nuclei (%) [6]: 87% and 88% | Population Hoechst High Intensity Objects (%) [6]: 6% and 10% | Population Membrane Permeable-Phenotype (%) [6]: 8% and 6% | Population Mitochondria Different-Phenotype (%) [6]: 47% | Population Mitotic Cells (%) [6]: 44% and 37% | Population Normal (%) [6]: 93% and 89% | Population Pyknosed Nuclei (%) [6]: 7% and 5% | Population Tubulin-Different-Phenotype (%) [6]: 93% and 92% | Total Cell Count [6]: 622 and 637

Cc1cc(NC(=O)c2cccc(NC(=O)/C=C/CN(C)C)c2)ccc1Nc1nccc(-c2cccnc2)n1
Population Apoptotic (%) [1]: 41% and 60% | Population Fragmented Nuclei (%) [1]: 3% | Population Healthy Nuclei (%) [1]: 87% | Population Hoechst High Intensity Objects (%) [1]: 11% and 10% | Population Membrane Permeable-Phenotype (%) [1]: 4% and 2% | Population Mitochondria Different-Phenotype (%) [1]: 40% and 30% | Population Mitotic Cells (%) [1]: 58% and 40% | Population Normal (%) [1]: 88% and 89% | Population Pyknosed Nuclei (%) [1]: 9% | Population Tubulin-Different-Phenotype (%) [1]: 93% and 92% | Total Cell Count [1]: 450 and 477 | Population Apoptotic (%) [2]: 63% and 71% | Population Fragmented Nuclei (%) [2]: 1% and 3% | Population Healthy Nuclei (%) [2]: 85% and 87% | Population Hoechst High Intensity Objects (%) [2]: 8% and 11% | Population Membrane Permeable-Phenotype (%) [2]: 2% and 1% | Population Mitochondria Different-Phenotype (%) [2]: 35% and 50% | Population Mitotic Cells (%) [2]: 36% and 28% | Population Normal (%) [2]: 91% and 88% | Population Pyknosed Nuclei (%) [2]: 12% and 9% | Population Tubulin-Different-Phenotype (%) [2]: 95% and 97% | Total Cell Count [2]: 393 and 436 | Population Apoptotic (%) [3]: 62% and 53% | Population Fragmented Nuclei (%) [3]: 5% | Population Healthy Nuclei (%) [3]: 82% and 81% | Population Hoechst High Intensity Objects (%) [3]: 11% and 10% | Population Membrane Permeable-Phenotype (%) [3]: 2% | Population Mitochondria Different-Phenotype (%) [3]: 36% and 28% | Population Mitotic Cells (%) [3]: 37% and 46% | Population Normal (%) [3]: 88% and 89% | Population Pyknosed Nuclei (%) [3]: 12% | Population Tubulin-Different-Phenotype (%) [3]: 92% and 90% | Total Cell Count [3]: 510 and 551 | Population Apoptotic (%) [4]: 76% and 74% | Population Fragmented Nuclei (%) [4]: 2% and 5% | Population Healthy Nuclei (%) [4]: 87% and 77% | Population Hoechst High Intensity Objects (%) [4]: 19% and 14% | Population Membrane Permeable-Phenotype (%) [4]: 0% and 1% | Population Mitochondria Different-Phenotype (%) [4]: 79% and 60% | Population Mitotic Cells (%) [4]: 23% and 25% | Population Normal (%) [4]: 80% and 85% | Population Pyknosed Nuclei (%) [4]: 10% and 17% | Population Tubulin-Different-Phenotype (%) [4]: 99% and 96% | Total Cell Count [4]: 367 and 377 | Population Apoptotic (%) [5]: 66% and 70% | Population Fragmented Nuclei (%) [5]: 10% and 12% | Population Healthy Nuclei (%) [5]: 77% and 76% | Population Hoechst High Intensity Objects (%) [5]: 11% and 12% | Population Membrane Permeable-Phenotype (%) [5]: 5% and 7% | Population Mitochondria Different-Phenotype (%) [5]: 10% and 11% | Population Mitotic Cells (%) [5]: 33% and 29% | Population Normal (%) [5]: 88% and 87% | Population Pyknosed Nuclei (%) [5]: 11% | Population Tubulin-Different-Phenotype (%) [5]: 83% and 80% | Total Cell Count [5]: 671 and 800 | Population Apoptotic (%) [6]: 74% and 73% | Population Fragmented Nuclei (%) [6]: 6% | Population Healthy Nuclei (%) [6]: 43% and 40% | Population Hoechst High Intensity Objects (%) [6]: 27% and 19% | Population Membrane Permeable-Phenotype (%) [6]: 12% and 9% | Population Mitochondria Different-Phenotype (%) [6]: 61% | Population Mitotic Cells (%) [6]: 25% and 26% | Population Normal (%) [6]: 72% and 80% | Population Pyknosed Nuclei (%) [6]: 50% and 52% | Population Tubulin-Different-Phenotype (%) [6]: 74% and 70% | Total Cell Count [6]: 368 and 375
